Measurements published in ChEMBL document CHEMBL4354826, “Structure-Based Discovery of SD-36 as a Potent, Selective, and Efficacious PROTAC Degrader of STAT3 Protein” (J Med Chem, 2019).
Active and inactive are the calls of the source. No cut-off for these calls is given here.

Columns and labels:
[1] = target: T1, Protein cereblon/Signal transducer and activator of transcription 3 (Homo sapiens, UniProt P40763+Q96SW2); assay: Protac activity at CRBN/STAT3 in human MOLM16 cells assessed as degradation of STAT3 incubated for 4 hrs by Western blot analysis; assay type: cell-based
Method in brief: (§1)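 Molm-16 cells treated 4 h with serially diluted compound. Lysates immunoblotted (SDS–PAGE, PVDF, 5% blocker/TBST, chemiluminescence) for total STAT3 and pSTAT3 Y705. DC50 taken as the concentration reducing total STAT3 by 50%.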
Target sequence in this assay (P40763 whole entry): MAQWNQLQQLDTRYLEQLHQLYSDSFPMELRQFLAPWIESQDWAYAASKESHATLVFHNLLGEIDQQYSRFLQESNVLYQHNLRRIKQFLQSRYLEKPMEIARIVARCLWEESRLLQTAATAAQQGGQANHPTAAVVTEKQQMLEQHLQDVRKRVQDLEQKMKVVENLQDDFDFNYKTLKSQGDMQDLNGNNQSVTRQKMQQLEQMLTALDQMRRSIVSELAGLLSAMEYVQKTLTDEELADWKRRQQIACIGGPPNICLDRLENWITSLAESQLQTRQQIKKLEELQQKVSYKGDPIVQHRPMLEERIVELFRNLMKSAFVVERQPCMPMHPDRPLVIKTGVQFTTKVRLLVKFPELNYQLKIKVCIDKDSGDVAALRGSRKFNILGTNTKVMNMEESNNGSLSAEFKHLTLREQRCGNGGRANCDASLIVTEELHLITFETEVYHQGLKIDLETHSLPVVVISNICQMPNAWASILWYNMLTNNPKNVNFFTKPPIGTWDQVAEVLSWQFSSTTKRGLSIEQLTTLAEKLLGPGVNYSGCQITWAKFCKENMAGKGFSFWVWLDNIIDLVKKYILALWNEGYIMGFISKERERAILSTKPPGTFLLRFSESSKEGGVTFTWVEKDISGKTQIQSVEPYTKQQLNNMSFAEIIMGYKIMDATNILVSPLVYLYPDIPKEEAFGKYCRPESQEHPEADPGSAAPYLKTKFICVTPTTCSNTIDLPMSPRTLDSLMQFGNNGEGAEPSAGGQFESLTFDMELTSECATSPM
Target sequence in this assay (Q96SW2 whole entry): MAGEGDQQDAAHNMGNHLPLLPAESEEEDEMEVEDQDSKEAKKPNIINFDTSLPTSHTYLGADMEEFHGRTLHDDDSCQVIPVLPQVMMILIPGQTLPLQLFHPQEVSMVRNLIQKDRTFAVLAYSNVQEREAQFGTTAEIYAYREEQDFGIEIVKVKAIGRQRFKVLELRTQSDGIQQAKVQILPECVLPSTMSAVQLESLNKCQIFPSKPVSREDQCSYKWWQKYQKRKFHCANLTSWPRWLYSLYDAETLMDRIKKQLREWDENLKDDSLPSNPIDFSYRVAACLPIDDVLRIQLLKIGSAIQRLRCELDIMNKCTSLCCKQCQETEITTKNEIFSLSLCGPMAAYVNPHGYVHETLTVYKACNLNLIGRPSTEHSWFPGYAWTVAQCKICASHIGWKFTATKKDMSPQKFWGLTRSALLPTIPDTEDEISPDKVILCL

SU-DHL-1 = assay: Antiproliferative activity against human SUDHL1 cells assessed as reduction in cell viability incubated for 4 days by cell-titer glo luminescent assay; assay type: functional, cell-based; details: SU-DHL-1, 96 h
Method in brief: (§2)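 Viability assay: cells incubated with serially diluted compounds for 4 days, viability read by CellTiter-Glo luminescence; IC50 from concentration–response.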

[2] = target: T1, Protein cereblon/Signal transducer and activator of transcription 3; assay: Protac activity at CRBN/STAT3 in human SUDHL1 cells assessed as degradation of STAT3 incubated for 16 hrs by Western blot analysis; assay type: cell-based
Target sequence in this assay (P40763 whole entry): as the sequence (P40763 whole entry) above
Target sequence in this assay (Q96SW2 whole entry): as the sequence (Q96SW2 whole entry) above

[3] = Antiproliferative activity against human MOLM16 cells assessed as reduction in cell viability incubated for 4 days by cell-titer glo luminescent assay; assay type: functional, cell-based; details: MOLM16, 96 h; method in brief: as §2
Mus musculus = assay: In vivo degradation of STAT3 in CD1 mouse at 25 mg/kg, iv measured upto 48 hrs by Western blot analysis; assay type: functional, organism-based
Method in brief: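 Female CD-1 mice given a single intravenous dose in 10% PEG400 + 90% PBS, or vehicle. Euthanized at set time points. Spleen harvested and lysates immunoblotted for STAT3.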

[4] = target: T2, Protein cereblon/Signal transducer and activator of transcription 5B (Homo sapiens) (UniProt P51692+Q96SW2); assay: Protac activity at CRBN/STAT5B in human MOLM16 cells assessed as degradation of STAT5B at 10 uM incubated for 4 hrs by Western blot analysis; assay type: cell-based
T2 sequence (P51692 whole entry, looked up): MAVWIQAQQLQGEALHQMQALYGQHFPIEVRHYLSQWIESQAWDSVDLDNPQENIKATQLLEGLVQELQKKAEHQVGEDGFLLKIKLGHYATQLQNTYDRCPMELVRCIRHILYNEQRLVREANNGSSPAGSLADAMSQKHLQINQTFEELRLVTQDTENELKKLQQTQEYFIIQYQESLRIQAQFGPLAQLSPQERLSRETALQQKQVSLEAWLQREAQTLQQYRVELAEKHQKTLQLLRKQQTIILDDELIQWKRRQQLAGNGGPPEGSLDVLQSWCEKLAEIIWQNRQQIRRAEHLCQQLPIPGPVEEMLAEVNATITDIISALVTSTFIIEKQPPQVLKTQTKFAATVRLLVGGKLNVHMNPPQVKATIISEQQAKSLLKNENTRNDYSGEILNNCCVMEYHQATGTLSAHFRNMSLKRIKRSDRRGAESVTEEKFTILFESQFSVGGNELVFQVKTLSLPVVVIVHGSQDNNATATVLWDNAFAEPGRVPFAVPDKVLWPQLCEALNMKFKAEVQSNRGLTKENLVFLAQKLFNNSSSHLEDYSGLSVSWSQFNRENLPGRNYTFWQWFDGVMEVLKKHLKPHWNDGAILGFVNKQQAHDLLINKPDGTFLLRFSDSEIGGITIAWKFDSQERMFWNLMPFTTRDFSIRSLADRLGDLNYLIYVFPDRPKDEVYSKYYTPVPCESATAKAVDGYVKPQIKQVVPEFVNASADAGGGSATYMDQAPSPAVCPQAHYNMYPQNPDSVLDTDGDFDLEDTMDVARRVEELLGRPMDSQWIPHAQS
T2 sequence (Q96SW2 whole entry, looked up): as the sequence (Q96SW2 whole entry) above
Method in brief: (§3)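 Molm-16 cells treated 4 h with test compound at 0.01–10 μM, or control compounds at 10 μM. Lysates separated by SDS–PAGE, transferred to PVDF, blocked 1 h in 5% blocker/TBST, probed for each STAT protein, and detected by chemiluminescence.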

[5] = target: T3, Protein cereblon/Signal transducer and activator of transcription 4 (Homo sapiens) (UniProt Q96SW2+Q14765); assay: Protac activity at CRBN/STAT4 in human SUDHL1 cells assessed as degradation of STAT4 at 10 uM incubated for 18 hrs by Western blot analysis; assay type: cell-based
Method in brief: (§4)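 SU-DHL-1 cells treated 18 h with test compound at 0.01–10 μM, or control compounds at 10 μM. Lysates separated by SDS–PAGE, transferred to PVDF, blocked 1 h in 5% blocker/TBST, probed for each STAT protein, and detected by chemiluminescence.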

[6] = target: T4, Protein cereblon/Signal transducer and activator of transcription 5A (Homo sapiens) (UniProt P42229+Q96SW2); assay: Protac activity at CRBN/STAT5A in human MOLM16 cells assessed as degradation of STAT5A at 10 uM incubated for 4 hrs by Western blot analysis; assay type: cell-based; method in brief: as §3
T4 sequence (P42229 whole entry, looked up): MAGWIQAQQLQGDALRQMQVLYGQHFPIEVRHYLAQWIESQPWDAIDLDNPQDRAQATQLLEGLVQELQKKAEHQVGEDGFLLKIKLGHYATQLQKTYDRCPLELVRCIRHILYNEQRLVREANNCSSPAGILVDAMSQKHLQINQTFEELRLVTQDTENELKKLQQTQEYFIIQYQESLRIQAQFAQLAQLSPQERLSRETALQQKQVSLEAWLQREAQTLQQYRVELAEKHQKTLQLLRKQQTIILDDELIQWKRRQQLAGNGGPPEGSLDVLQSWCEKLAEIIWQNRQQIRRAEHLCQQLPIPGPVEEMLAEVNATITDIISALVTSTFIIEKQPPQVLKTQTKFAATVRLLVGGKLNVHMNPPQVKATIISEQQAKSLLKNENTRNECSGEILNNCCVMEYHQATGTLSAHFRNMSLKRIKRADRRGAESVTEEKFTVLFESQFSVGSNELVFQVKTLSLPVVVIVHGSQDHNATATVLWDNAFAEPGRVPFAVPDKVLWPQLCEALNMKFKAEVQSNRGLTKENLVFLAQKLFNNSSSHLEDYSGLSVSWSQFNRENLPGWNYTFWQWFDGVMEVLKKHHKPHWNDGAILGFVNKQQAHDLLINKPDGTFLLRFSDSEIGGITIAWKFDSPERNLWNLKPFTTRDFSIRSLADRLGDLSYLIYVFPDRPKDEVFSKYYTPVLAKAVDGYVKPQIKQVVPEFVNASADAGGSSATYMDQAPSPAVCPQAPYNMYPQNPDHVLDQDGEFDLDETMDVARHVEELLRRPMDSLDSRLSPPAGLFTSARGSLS
T4 sequence (Q96SW2 whole entry, looked up): as the sequence (Q96SW2 whole entry) above

[7] = target: T5, Protein cereblon/Signal transducer and activator of transcription 2 (Homo sapiens) (UniProt Q96SW2+P52630); assay: Protac activity at CRBN/STAT2 in human MOLM16 cells assessed as degradation of STAT2 at 10 uM incubated for 4 hrs by Western blot analysis; assay type: cell-based; method in brief: as §3
[8] = target: T1, Protein cereblon/Signal transducer and activator of transcription 3; assay: Protac activity at CRBN/STAT3 in human MOLM16 cells assessed as degradation of STAT3 at 1 uM incubated for 4 hrs by Western blot analysis; assay type: cell-based; method in brief: as §1
[9] = target: T1, Protein cereblon/Signal transducer and activator of transcription 3; assay: Protac activity at CRBN/STAT3 in human MOLM16 cells assessed as degradation of phosphorylated STAT3 Y705 at 1 uM incubated for 4 hrs by Western blot analysis; assay type: cell-based; method in brief: as §1
[10] = target: T6, Protein cereblon/Signal transducer and activator of transcription 1-alpha/beta (Homo sapiens) (UniProt P42224+Q96SW2); assay: Protac activity at CRBN/STAT1 in human SUDHL1 cells assessed as degradation of STAT1 at 10 uM incubated for 18 hrs by Western blot analysis; assay type: cell-based; method in brief: as §4
[11] = target: T7, Protein cereblon/Signal transducer and activator of transcription 6 (Homo sapiens) (UniProt P42226+Q96SW2); assay: Protac activity at CRBN/STAT6 in human MOLM16 cells assessed as degradation of STAT6 at 10 uM incubated for 4 hrs by Western blot analysis; assay type: cell-based; method in brief: as §3
T7 sequence (P42226 2-847 limits assumed): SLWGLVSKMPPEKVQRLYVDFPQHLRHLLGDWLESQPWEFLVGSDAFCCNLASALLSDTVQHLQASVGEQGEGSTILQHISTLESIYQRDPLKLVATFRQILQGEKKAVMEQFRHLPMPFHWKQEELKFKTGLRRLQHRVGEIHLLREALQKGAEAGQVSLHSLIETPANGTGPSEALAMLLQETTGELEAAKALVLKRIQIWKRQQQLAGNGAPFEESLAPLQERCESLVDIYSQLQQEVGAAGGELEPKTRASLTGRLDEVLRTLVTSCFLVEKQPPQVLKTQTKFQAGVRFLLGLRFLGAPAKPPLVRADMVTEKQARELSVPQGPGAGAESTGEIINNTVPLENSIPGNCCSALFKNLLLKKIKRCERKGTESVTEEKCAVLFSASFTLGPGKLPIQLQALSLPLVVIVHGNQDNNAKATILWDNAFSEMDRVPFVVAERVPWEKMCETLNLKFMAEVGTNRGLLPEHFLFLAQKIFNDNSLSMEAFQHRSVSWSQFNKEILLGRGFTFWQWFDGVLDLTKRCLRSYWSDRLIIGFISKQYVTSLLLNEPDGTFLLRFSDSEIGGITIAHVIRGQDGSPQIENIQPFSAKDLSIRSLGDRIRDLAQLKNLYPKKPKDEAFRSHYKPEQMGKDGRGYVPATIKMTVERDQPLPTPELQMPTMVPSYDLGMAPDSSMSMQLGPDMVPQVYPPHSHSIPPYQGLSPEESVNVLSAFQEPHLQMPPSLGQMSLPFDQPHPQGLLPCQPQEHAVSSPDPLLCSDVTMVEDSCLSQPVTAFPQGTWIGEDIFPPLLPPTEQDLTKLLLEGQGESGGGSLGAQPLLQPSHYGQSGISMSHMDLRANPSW
T7 sequence (Q96SW2 whole entry partner): as the sequence (Q96SW2 whole entry) above

[12] = target: T1, Protein cereblon/Signal transducer and activator of transcription 3; assay: Protac activity at CRBN/STAT3 in human SUDHL1 cells assessed as degradation of STAT3 at 10 uM incubated for 18 hrs by Western blot analysis; assay type: cell-based; method in brief: as §4
[13] = target: T7, Protein cereblon/Signal transducer and activator of transcription 6 (Homo sapiens); assay: Protac activity at CRBN/STAT6 in human SUDHL1 cells assessed as degradation of STAT6 at 10 uM incubated for 18 hrs by Western blot analysis; assay type: cell-based
Method in brief: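 SU-DHL-1 cells exposed to compound over 0.01–10 μM, or controls at 10 μM, for 18 h. Lysates separated by SDS–PAGE and transferred to PVDF. Membranes blocked 1 h in 5% blocker/TBST, probed with primary then secondary antibodies, and developed by chemiluminescence for STAT1, STAT2, STAT4, STAT5A/B, STAT6 and STAT3.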

[14] = target: T1, Protein cereblon/Signal transducer and activator of transcription 3; assay: Protac activity at CRBN/STAT3 in human SUDHL1 cells assessed as degradation of phosphorylated STAT3 Y705 upto 10 uM incubated for 16 hrs by Western blot analysis; assay type: cell-based
[15] = target: T8, Signal transducer and activator of transcription 3 (Homo sapiens, UniProt P40763); assay: Binding affinity to recombinant human His/SUMO-tagged STAT3 (127 to 688 residues) expressed in Escherichia coli Rosetta (DE3) incubated for 1 hr by fluorescence polarization assay
[16] = target: T6, Protein cereblon/Signal transducer and activator of transcription 1-alpha/beta (Homo sapiens); assay: Protac activity at CRBN/STAT1 in human MOLM16 cells assessed as degradation of STAT1 at 10 uM incubated for 4 hrs by Western blot analysis; assay type: cell-based; method in brief: as §3
[17] = target: T1, Protein cereblon/Signal transducer and activator of transcription 3; assay: Protac activity at CRBN/STAT3 in human MOLM16 cells assessed as degradation of STAT3 at 10 uM incubated for 4 hrs by Western blot analysis; assay type: cell-based; method in brief: as §3
[18] = target: T1, Protein cereblon/Signal transducer and activator of transcription 3; assay: Protac activity at CRBN/STAT3 in human SUDHL1 cells assessed as degradation of STAT3 upto 10 uM incubated for 16 hrs by Western blot analysis; assay type: cell-based
[19] = target: T2, Protein cereblon/Signal transducer and activator of transcription 5B (Homo sapiens); assay: Protac activity at CRBN/STAT5B in human SUDHL1 cells assessed as degradation of STAT5B at 10 uM incubated for 18 hrs by Western blot analysis; assay type: cell-based; method in brief: as §4
[20] = target: T5, Protein cereblon/Signal transducer and activator of transcription 2 (Homo sapiens); assay: Protac activity at CRBN/STAT2 in human SUDHL1 cells assessed as degradation of STAT2 at 10 uM incubated for 18 hrs by Western blot analysis; assay type: cell-based; method in brief: as §4
[21] = target: T4, Protein cereblon/Signal transducer and activator of transcription 5A (Homo sapiens); assay: Protac activity at CRBN/STAT5A in human SUDHL1 cells assessed as degradation of STAT5A at 10 uM incubated for 18 hrs by Western blot analysis; assay type: cell-based; method in brief: as §4
[22] = target: T3, Protein cereblon/Signal transducer and activator of transcription 4 (Homo sapiens); assay: Protac activity at CRBN/STAT4 in human MOLM16 cells assessed as degradation of STAT4 at 10 uM incubated for 4 hrs by Western blot analysis; assay type: cell-based; method in brief: as §3
[23] = target: T8, Signal transducer and activator of transcription 3; assay: Binding affinity to STAT3 (unknown origin)
[24] = target: T1, Protein cereblon/Signal transducer and activator of transcription 3; assay: Protac activity at CRBN/STAT3 in human MOLM16 cells assessed as degradation of STAT3 up to 10 uM incubated for 4 hrs by Western blot analysis; assay type: cell-based; method in brief: as §1

Row | SMILES | DC50 [1] | IC50 (SU-DHL-1) | DC50 [2] | IC50 [3] | Activity [4] | Activity [5] | Activity [6] | Activity [7] | Activity [10] | Activity [11] | Activity [12] | Activity [13] | Activity [14] | Activity [16] | Activity [17] | Activity [18] | Activity [19] | Activity [20] | Activity [21] | Activity [22] | other results
1 | NC(=O)CC[C@H](NC(=O)[C@@H]1CC[C@@H]2CCN(C(=O)NCCCCC#Cc3cccc4c3CN(C3CCC(=O)NC3=O)C4=O)C[C@H](NC(=O)c3cc4cc(C(F)(F)P(=O)(O)O)ccc4[nH]3)C(=O)N21)C(=O)NC(c1ccccc1)c1ccccc1 (stereo not given in full) | 0.05 µM | 0.43 µM | 0.011 µM | 0.091 µM | – | – | – | – | – | – | – | – | – | – | – | – | – | – | – | – | Activity (Mus musculus): Active
2 | CC(=O)N1CC[C@H]2CC[C@@H](C(=O)N[C@@H](CCC(N)=O)C(=O)NC(c3ccccc3)c3ccccc3)N2C(=O)[C@@H](NC(=O)c2cc3cc(C(F)(F)P(=O)(O)O)ccc3[nH]2)C1 | > 10 µM | > 10 µM | > 10 µM | 6.45 µM | inactive | inactive | inactive | inactive | inactive | inactive | inactive | inactive | inactive | inactive | inactive | inactive | inactive | inactive | inactive | inactive | Activity [8]: inactive; Activity [9]: inactive; Ki [15]: 0.014 µM
3 | NC(=O)CC[C@H](NC(=O)[C@@H]1CC[C@@H]2CCCC[C@H](NC(=O)c3cc4cc(CP(=O)(O)O)ccc4[nH]3)C(=O)N21)C(=O)NCc1ccccc1 | – | – | – | – | – | – | – | – | – | – | – | – | – | – | – | – | – | – | – | – | Ki [23]: 0.761 µM
4 | CN1C(=O)CCC(N2Cc3c(C#CCCCCCC(=O)N4CC[C@H]5CC[C@@H](C(=O)N[C@@H](CCC(N)=O)C(=O)NC(c6ccccc6)c6ccccc6)N5C(=O)[C@@H](NC(=O)c5cc6cc(C(F)(F)P(=O)(O)O)ccc6[nH]5)C4)cccc3C2=O)C1=O (stereo not given in full) | > 10 µM | > 10 µM | > 10 µM | 5.21 µM | inactive | inactive | inactive | inactive | inactive | inactive | inactive | inactive | inactive | inactive | inactive | inactive | inactive | inactive | inactive | inactive | Activity [24]: 0%
